From ChEMBL document CHEMBL1122632, “Synthesis and antitumor activity of cis-dichloroplatinum (II)-N-aminated nucleoside complexes” (J Med Chem, 1984)
Values after ≈ are worked out from the molar mass of the structure shown. Values joined by “and” are separate entries in the source; they are usually repeats but may differ in a detail not shown here. Equal entries are not always repeated.

Legend:
L1210 [1] = assay: Ratio of median survival time of the mice bearing L1210 cells in treated(T) vs. control(C) at a dose of 114 mg/kg x 2 days; format: functional, Mus musculus
Outline: (§1)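 (BALB/c x DBA/2)F1 mice, 20 g, implanted ip with 10^4 L1210 cells. Test samples in saline (0.2 mL) given ip on days 1 and 5 after tumor inoculation; doses above 100 mg/kg homogenized with Nikkol (7 times by weight) as vehicle. Activity from median survival time of treated group versus control group (T/C).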

L1210 [2] = assay: Ratio of median survival time of the mice bearing L1210 cells in treated(T) vs. control(C) at a dose of 2 mg/kg x 2 days; format: functional, Mus musculus; outline: as §1
L1210 [3] = assay: In vitro inhibitory effect on growth of L1210 cells; (10E-6); format: functional, cell-based; conditions: Mus musculus
Outline: (§2)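 L1210 cells (10^5 in 1 mL) were grown in RPMI 1640 with 10% FCS and kanamycin, at 37 °C in CO2, for 48 h. Compounds were heated at 110 °C for 8 h, dissolved in medium and tested at ≥6 concentrations. Viability was scored by 0.17% Trypan blue exclusion against drug-free controls. IC50 was the concentration halving living cell number, taken from the log-probit dose-response curve.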

L1210 [4] = assay: In vitro inhibition of L1210 (murine leukemia) cell growth.; format: functional, cell-based, Mus musculus; conditions: Mus musculus, L1210; read-out: IC50; outline: as §2
L1210 [5] = assay: Median survival time (MST) of mice bearing L1210 cells was determined at a dose of 114 mg/kg x 2 days administered ip.; format: functional, Mus musculus; outline: as §1
L1210 [6] = assay: Median survival time (MST) of mice bearing L1210 cells was determined at a dose of 2 mg/kg x 2 days administered ip.; format: functional, Mus musculus; outline: as §1
L1210 [7] = assay: Ratio of median survival time of the mice bearing L1210 cells in treated(T) vs. control(C) at a dose of 112 mg/kg x 2 days; format: functional, Mus musculus; outline: as §1
L1210 [8] = assay: Ratio of median survival time of the mice bearing L1210 cells in treated(T) vs. control(C) at a dose of 30 mg/kg x 2 days; format: functional, Mus musculus; outline: as §1
L1210 [9] = assay: In vitro inhibitory effect on growth of L1210 cells; 1.5*10e-3; format: functional, cell-based; conditions: Mus musculus; outline: as §2
L1210 [10] = assay: Median survival time (MST) of mice bearing L1210 cells was determined at a dose of 59 mg/kg x 2 days administered ip; Toxic.; format: functional, organism-based; design: dose 59 mg/kg; conditions: Mus musculus
Outline: (§3)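 (BALB/c × DBA/2)F1 mice (20 g) were implanted ip with 10^4 L1210 cells. Compounds in saline (0.2 mL) were given ip on days 1 and 5; doses above 100 mg/kg were homogenized with Nikkol (7× by weight). Activity was scored as median survival time of treated mice and expressed as T/C, the ratio of treated to control median survival time.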

L1210 [11] = assay: Median survival time (MST) of mice bearing L1210 cells was determined at a dose of 2 mg/kg x 2 days administered ip; Toxic.; format: functional, organism-based; design: dose 2 mg/kg; conditions: Mus musculus; outline: as §3
L1210 [12] = assay: Median survival time (MST) of mice bearing L1210 cells was determined at a dose of 300 mg/kg x 2 days administered ip; Toxic; format: functional, organism-based; design: dose 300 mg/kg; conditions: Mus musculus; outline: as §3
L1210 [13] = assay: Ratio of median survival time of the mice bearing L1210 cells in treated(T) vs. control(C) at a dose of 10 mg/kg x 2 days; format: functional, organism-based; design: dose 10 mg/kg; conditions: Mus musculus; outline: as §3
L1210 [14] = assay: Ratio of median survival time of the mice bearing L1210 cells in treated(T) vs. control(C) at a dose of 100 mg/kg x 2 days; format: functional, organism-based; design: dose 100 mg/kg; conditions: Mus musculus; outline: as §3
L1210 [15] = assay: Ratio of median survival time of the mice bearing L1210 cells in treated(T) vs. control(C) at a dose of 200 mg/kg x 2 days; format: functional, organism-based; design: dose 200 mg/kg; conditions: Mus musculus; outline: as §3
L1210 [16] = assay: Ratio of median survival time of the mice bearing L1210 cells in treated(T) vs. control(C) at a dose of 25 mg/kg x 2 days; format: functional, organism-based; design: dose 25 mg/kg; conditions: Mus musculus; outline: as §3
L1210 [17] = assay: Ratio of median survival time of the mice bearing L1210 cells in treated(T) vs. control(C) at a dose of 50 mg/kg x 2 days; format: functional, organism-based; design: dose 50 mg/kg; conditions: Mus musculus; outline: as §3
L1210 [18] = assay: Median survival time (MST) of mice bearing L1210 cells was determined at a dose of 50 mg/kg x 2 days administered ip.; format: functional, organism-based; design: dose 50 mg/kg; conditions: Mus musculus; outline: as §3
L1210 [19] = assay: Median survival time (MST) of mice bearing L1210 cells was determined at a dose of 25 mg/kg x 2 days administered ip.; format: functional, organism-based; design: dose 25 mg/kg; conditions: Mus musculus; outline: as §3
L1210 [20] = assay: Median survival time (MST) of mice bearing L1210 cells was determined at a dose of 100 mg/kg x 2 days administered ip.; format: functional, organism-based; design: dose 100 mg/kg; conditions: Mus musculus; outline: as §3
L1210 [21] = assay: Median survival time (MST) of mice bearing L1210 cells was determined at a dose of 200 mg/kg x 2 days administered ip.; format: functional, organism-based; design: dose 200 mg/kg; conditions: Mus musculus; outline: as §3
L1210 [22] = assay: Median survival time (MST) of mice bearing L1210 cells was determined at a dose of 10 mg/kg x 2 days administered ip.; format: functional, organism-based; design: dose 10 mg/kg; conditions: Mus musculus; outline: as §3
Mus musculus [23] = assay: Blood urea nitrogen values in ICR mice after intraperitoneal administration at an equivalent molar dose of the LD50 of […](13 mg/kg) on day 3; format: functional, organism-based
Outline: (§4)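 ICR mice (25-30 weeks, 39 ± 4 g), 5-6 per group, given one ip dose of 0.043 mmol/kg, equimolar to 13 mg/kg cis-DDP. On days 3, 6 and 9, blood was drawn from the heart under ether anesthesia and stored frozen. BUN was measured later by a modified urease indophenol method. Results are mean ± SD, mg/100 mL blood, compared with untreated controls.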

Mus musculus [24] = assay: Blood urea nitrogen values in ICR mice after intraperitoneal administration at an equivalent molar dose of the LD50 of […](13 mg/kg) on day 6; format: functional, organism-based; outline: as §4
Mus musculus [25] = assay: Blood urea nitrogen values in ICR mice after intraperitoneal administration at an equivalent molar dose of the LD50 of […](13 mg/kg) on day 9; format: functional, organism-based; outline: as §4
Mus musculus [26] = assay: Effect on body weight in ICR mice was determined after intraperitoneal administration on day 3; format: functional, organism-based
Outline: (§5)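 ICR mice (25-30 weeks, 39 ± 4 g), 5-6 per group, given one ip dose of 0.043 mmol/kg, equimolar to 13 mg/kg cis-DDP. Body and kidney weights were taken on days 3, 6 and 9 and compared with untreated controls. Weights are paired, mean ± SD.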

Mus musculus [27] = assay: Effect on body weight in ICR mice was determined after intraperitoneal administration on day 6; format: functional, organism-based; outline: as §5
Mus musculus [28] = assay: Effect on body weight in ICR mice was determined after intraperitoneal administration on day 9; format: functional, organism-based; outline: as §5
Mus musculus [29] = assay: Effect on kidney weight in ICR mice was determined after intraperitoneal administration on day 3; format: functional, organism-based; outline: as §5
Mus musculus [30] = assay: Effect on kidney weight in ICR mice was determined after intraperitoneal administration on day 6; format: functional, organism-based; outline: as §5
Mus musculus [31] = assay: Effect on kidney weight in ICR mice was determined after intraperitoneal administration on day 9; format: functional, organism-based; outline: as §5
L1210 [32] = assay: Median survival time (MST) of mice bearing L1210 cells was determined at a dose of 115 mg/kg x 2 days administered ip; Toxic.; format: functional, organism-based; design: dose 115 mg/kg; conditions: Mus musculus; outline: as §3

## N=c1c2ccn(C3O[C@H](CO)[C@@H](O)[C@H]3O)c2ncn1N (stereo partly drawn)
L1210 [1]
  T/C: 95%
L1210 [2]
  T/C: 110%
L1210 [3]
  IC50: 8.5 µM
L1210 [4]
  IC50: 2.7 µg/mL (≈ 9.6 µM)
L1210 [5]
  MST: 9.5 days
L1210 [6]
  MST: 11 days

## N=c1ccn([C@@H]2O[C@H](CO)[C@@H](O)[C@H]2O)c(=O)n1N
L1210 [4]
  IC50: 400 µg/mL and 1.36 mM

## N=c1ccn([C@@H]2O[C@H](CO)[C@@H](O)[C@@H]2O)c(=O)n1N
L1210 [7]
  T/C: 100%
L1210 [8]
  T/C: 95%
L1210 [9]
  IC50: 1530 µM
L1210 [4]
  IC50: 45 µg/mL (≈ 174 µM)
L1210 [5]
  MST: 10 days
L1210 [6]
  MST: 9.5 days

## N=c1ccn([C@H]2C[C@H](O)[C@@H](CO)O2)c(=O)n1N
L1210 [4]
  IC50: 2000 µg/mL and 7.18 mM

## 3-amino-2'-deoxycytidine hydrochloridecis-DDP
L1210 [10]
  MST: Toxic
L1210 [11]
  MST: Toxic

## 3-amino-2'-deoxycytidine-dichloroplatinum (II)
L1210 [12]
  MST: Toxic
L1210 [13]
  T/C: 125%
L1210 [14]
  T/C: 181%
L1210 [15]
  T/C: 106%
L1210 [16]
  T/C: 131%
L1210 [17]
  T/C: 162%
L1210 [18]
  MST: 13 days
L1210 [19]
  MST: 10.5 days
L1210 [20]
  MST: 14.5 days
L1210 [21]
  MST: 8.5 days
L1210 [22]
  MST: 10 days
Mus musculus [23]
  Blood urea nitrogen: 27.2 mg 100ml-1
Mus musculus [24]
  Blood urea nitrogen: 28 mg 100ml-1
Mus musculus [25]
  Blood urea nitrogen: 26 mg 100ml-1
Mus musculus [26]
  Body weight: 38.3
Mus musculus [27]
  Body weight: 39.3
Mus musculus [28]
  Body weight: 35.5
Mus musculus [29]
  Kidney weight: 626
Mus musculus [30]
  Kidney weight: 654
Mus musculus [31]
  Kidney weight: 634

## 3-amino-cytidine hydrochloridecis-DDP
L1210 [32]
  MST: Toxic
L1210 [11]
  MST: Toxic
